Paper PMC4171190 (Fitoterapia, 2014)
Read-outs that look alike come from different tables or passages of the source. Marks after values point to notes of the source that are not given here.

Assays:
[1] = target: alpha7 nAChR (Rattus norvegicus, UniProt Q05941); assay: [3H]-MLA displacement from rat hippocampal membranes; type: binding
[2] = target: nicotinic binding sites on BV2 membranes; assay: [3H]-epibatidine saturation binding on BV2 membranes; parameters: species or system murine; conditions: read-out: Kd, saturation binding; BV2 microglia membranes
[3] = tested on: LPS stimulated BV2 microglia; assay: Inhibition of NO release from LPS stimulated BV2 microglia; type: cell-based, murine
In short: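 BV2 murine microglia (DMEM/F-12, 10% FBS, 37°C, 5% CO2) trypsinised, seeded 5×10^5 cells/well in 24-well plates, adhered overnight. Pretreated 1h serum-free with test compound (±10μM MLA or 1μM nicotine), then 10μg/ml LPS for 24h. Supernatant nitrite read immediately by Griess, A550, against NaNO2 standard. Expressed as % of LPS alone; sigmoidal fits, fixed vs variable slope compared by F-test.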

[4] = tested on: LPS stimulated BV2 microglia; assay: Inhibition of TNF-alpha release from LPS stimulated BV2 microglia; type: cell-based, murine; conditions: flavonoid alone; 10μg/ml LPS 24h
In short: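 Murine BV2 cells seeded at 5×10^5 cells/well in 24-well plates, adhered overnight, then given 1h serum-free pretreatment with test compound (±10μM MLA or 1μM nicotine) before 10μg/ml LPS for 24h. Supernatants frozen, then assayed by mouse TNF-alpha ELISA. Release expressed as % of LPS alone, normalised to resazurin viability when groups differed. Sigmoidal fits, fixed vs variable slope compared by F-test.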

[5] = IC50 [3H]-MLA displacement, rat hippocampal membranes, 2nM [3H]-MLA
[6] = pIC50 [3H]-MLA displacement, rat hippocampal membranes, 2nM [3H]-MLA

Chain of alpha7 nAChR (Q05941 23-502): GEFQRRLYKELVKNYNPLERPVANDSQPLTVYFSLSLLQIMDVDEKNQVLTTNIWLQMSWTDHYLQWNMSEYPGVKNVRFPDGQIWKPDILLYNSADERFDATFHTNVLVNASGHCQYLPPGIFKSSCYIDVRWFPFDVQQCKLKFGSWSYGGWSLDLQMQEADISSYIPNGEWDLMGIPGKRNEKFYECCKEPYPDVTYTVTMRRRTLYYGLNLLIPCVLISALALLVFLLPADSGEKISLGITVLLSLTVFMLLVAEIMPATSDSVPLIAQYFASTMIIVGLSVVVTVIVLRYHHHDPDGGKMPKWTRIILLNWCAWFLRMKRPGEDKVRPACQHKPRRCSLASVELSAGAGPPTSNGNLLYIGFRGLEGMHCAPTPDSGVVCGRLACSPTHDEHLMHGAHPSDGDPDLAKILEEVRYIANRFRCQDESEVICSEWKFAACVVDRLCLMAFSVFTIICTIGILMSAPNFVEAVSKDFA

## O=c1c(O[C@@H]2O[C@H](CO)[C@@H](O)[C@H](O)[C@H]2O)c(-c2ccc(O)cc2)oc2cc(O)cc(O)c12 [Astragalin]
[1]; [5]
  IC50: 496 µM

## O=c1c(-c2ccc(O)cc2)coc2cc(O[C@@H]3O[C@H](CO)[C@@H](O)[C@H](O)[C@H]3O)ccc12 [Daidzin]
[1]; [5]
  IC50: 120 µM

## Clc1ccc(C2CC3CCC2N3)cn1 (centres unmarked) [[^3H]-epibatidine]
[2]
  Kd: 0.0065 µM

## CN1CCC[C@H]1c1cccnc1 [nicotine, (-)-nicotine]
[3]; 1μM, alone
  effect alone on LPS induced release of inflammatory mediators: no effect alone
[3]; 10μM mecamylamine
  effect of mecamylamine on inhibition of NO release: blocked
[3]; 1h pretreatment, 10μg/ml LPS 24h
  maximal inhibition of LPS elicited release of NO: ~20%

## COc1cc(-c2oc3cc(O)cc(O)c3c(=O)c2O)ccc1O [Isorhamnetin]
[1]; [5]
  IC50: 46.5 µM
[1]; [6]
  IC50: 46.6 µM

## O=c1cc(-c2ccccc2)oc2cc(O)c(O)c(O)c12 [Baicalein]
[1]; [5]
  IC50: 66.1 µM

## O=c1c(O)c(-c2ccc(O)c(O)c2)oc2cc(O)cc(O)c12 [Quercetin]
[1]; [5]
  IC50: 11.4 µM
[1]; [6]
  IC50: 11.5 µM

## COc1cc(-c2[o+]c3cc(O)cc(O)c3cc2O)cc(OC)c1O [Malvidin]
[1]
  IC50: 90 µM

## COc1cc(O)c2c(=O)c(O)c(-c3ccc(O)c(O)c3)oc2c1 [Rhamnetin]
[1]; [6]
  IC50: 1.11 µM
[4]
  Hill slope, inhibition of TNF-alpha release: -3.5 ± 4.1

## COc1cc(-c2[o+]c3cc(O)cc(O)c3cc2O[C@@H]2O[C@H](CO)[C@@H](O)[C@H](O)[C@H]2O)cc(O)c1O [Petunidin-3-glucoside]
[1]; rat hippocampal membranes, 2nM [3H]-MLA
  pIC50 [3H]-MLA displacement: 2.464 ± 0.95
[1]; read-out: IC50 [3H]-MLA displacement, rat hippocampal membranes, 2nM [3H]-MLA
  IC50: 3430 µM

## COc1cc(O)c2c(c1)O[C@H](c1ccc(O)cc1)CC2=O [Sakuranetin]
[3]; addition of MLA, LPS stimulated BV2
  effect of added MLA on anti-inflammatory properties (NO and TNF-alpha release): no effect
[3]; flavonoid alone, 10μg/ml LPS 24h
  Hill slope, inhibition of NO release: -1.0 ^**
[4]
  Hill slope, inhibition of TNF-alpha release: -1.0 ^**

## COc1ccc(-c2oc3cc(O)cc(O)c3c(=O)c2O)cc1O [Tamarixetin]
[1]; [5]
  IC50: 238 µM

## O=c1c(O)c(-c2ccc(O)c(O)c2)oc2cc(O)c(O)c(O)c12 [Quercetagetin]
[1]
  IC50: 14.3 µM

## O=c1c(O)c(-c2ccc(O[C@@H]3O[C@H](CO)[C@@H](O)[C@H](O)[C@H]3O)c(O)c2)oc2cc(O)cc(O)c12 [Spiraeoside]
[1]; [5]
  IC50: 8.35 µM

## O=c1c(O[C@@H]2O[C@H](CO)[C@@H](O)[C@H](O)[C@H]2O)c(-c2ccc(O)c(O)c2)oc2cc(O)cc(O)c12 [Isoquercitrin]
[1]; [6]
  IC50: 21.5 µM
